According to ChEMBL document CHEMBL5357024, “MDM2 Antagonist Idasanutlin Reduces HDAC1/2 Abundance and Corepressor Partners but Not HDAC3” (ACS Med Chem Lett, 2024):

How the values were obtained:
Assay type in all cases: cell-based
[1] = biological target: T1, E3 ubiquitin-protein ligase Mdm2/Histone deacetylase 3 (Homo sapiens) (UniProt Q00987+O15379); assay: PROTAC activity at MDM2/HDAC3 in human HCT-116 cells assessed as reduction in HDAC3 abundance by measuring remaining activity at 10 uM measured after 24 hrs by Western blot analysis (reference value: 100%)
T1 sequence (O15379 whole entry, looked up): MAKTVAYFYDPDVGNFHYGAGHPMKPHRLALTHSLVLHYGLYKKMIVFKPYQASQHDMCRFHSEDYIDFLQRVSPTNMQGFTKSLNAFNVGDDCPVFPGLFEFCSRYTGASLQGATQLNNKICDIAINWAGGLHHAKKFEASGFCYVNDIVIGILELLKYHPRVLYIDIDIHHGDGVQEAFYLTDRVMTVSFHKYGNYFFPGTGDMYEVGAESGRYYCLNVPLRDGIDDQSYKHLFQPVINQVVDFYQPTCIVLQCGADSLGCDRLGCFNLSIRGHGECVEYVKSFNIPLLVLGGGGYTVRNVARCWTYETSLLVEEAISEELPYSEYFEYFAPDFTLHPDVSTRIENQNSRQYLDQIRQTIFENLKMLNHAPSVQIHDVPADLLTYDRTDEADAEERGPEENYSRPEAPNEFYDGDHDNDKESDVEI
T1 sequence (Q00987 whole entry, looked up): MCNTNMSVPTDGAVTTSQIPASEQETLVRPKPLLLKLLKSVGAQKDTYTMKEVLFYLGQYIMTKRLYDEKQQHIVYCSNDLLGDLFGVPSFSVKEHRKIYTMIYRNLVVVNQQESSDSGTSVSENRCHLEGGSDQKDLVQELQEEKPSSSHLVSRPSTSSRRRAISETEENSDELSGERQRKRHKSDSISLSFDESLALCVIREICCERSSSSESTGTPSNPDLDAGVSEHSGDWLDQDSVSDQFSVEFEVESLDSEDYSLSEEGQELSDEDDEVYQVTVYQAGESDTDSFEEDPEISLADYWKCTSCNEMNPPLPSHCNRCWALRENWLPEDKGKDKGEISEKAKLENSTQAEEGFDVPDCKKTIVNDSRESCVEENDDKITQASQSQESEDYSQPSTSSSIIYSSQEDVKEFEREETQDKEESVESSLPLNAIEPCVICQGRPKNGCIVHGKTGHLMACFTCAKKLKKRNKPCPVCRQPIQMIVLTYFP
Summary of the method: (§1)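 HCT116 cells in DMEM with 10% FBS and glutamine/penicillin/streptomycin at 37 °C, 5% CO2. Seeded 4 × 10^5 cells/well, after 24 h treated 24 h with DMSO or compound in fresh medium. Lysed in Tris-HCl/NaCl/NP-40/Triton X-100 buffer with protease inhibitor, Bradford-quantified, 30 μg protein per lane. Quantitative Western blot with specific HDAC1/2/3 antibodies, IRDye secondaries, infrared imaging, versus DMSO. n = 2 replicates.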

[2] = biological target: T2, E3 ubiquitin-protein ligase Mdm2/Histone deacetylase 1 (Homo sapiens) (UniProt Q00987+Q13547); assay: PROTAC activity at MDM2/HDAC1 in human HCT-116 cells assessed as decrease in HDAC1 abundance by measuring remaining activity at 10 uM measured after 24 hrs by Western blot analysis (reference value: 100%)
T2 sequence (Q00987 whole entry, looked up): as above
T2 sequence (Q13547 whole entry, looked up): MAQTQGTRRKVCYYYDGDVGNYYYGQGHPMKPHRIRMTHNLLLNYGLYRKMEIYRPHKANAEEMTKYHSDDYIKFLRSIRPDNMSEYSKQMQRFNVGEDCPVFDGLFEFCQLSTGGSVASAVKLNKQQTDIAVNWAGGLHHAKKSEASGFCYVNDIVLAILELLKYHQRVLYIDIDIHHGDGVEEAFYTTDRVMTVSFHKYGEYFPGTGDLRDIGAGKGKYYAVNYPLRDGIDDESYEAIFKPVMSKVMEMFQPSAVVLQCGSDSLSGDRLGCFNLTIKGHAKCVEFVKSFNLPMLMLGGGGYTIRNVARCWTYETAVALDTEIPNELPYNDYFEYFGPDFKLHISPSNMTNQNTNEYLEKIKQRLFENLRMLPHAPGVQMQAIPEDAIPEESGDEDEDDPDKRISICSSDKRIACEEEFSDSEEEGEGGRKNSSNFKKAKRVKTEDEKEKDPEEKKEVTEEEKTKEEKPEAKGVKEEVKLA
Summary of the method: (§2)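 HCT116 cells seeded in six-well plates for 24 h, then exposed 24 h to compound (0.01–10 μM) or DMSO in fresh medium. Lysis in Tris-HCl/NaCl/NP-40/Triton X-100 with protease inhibitor. Bradford-normalised 30 μg protein per lane. Quantitative Western blot used specific HDAC1, HDAC2, HDAC3, LSD1 or Sin3a antibodies with IRDye secondaries. Abundance compared with DMSO, n = 2 replicates.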

[3] = biological target: Lysine-specific histone demethylase 1A (Homo sapiens) (UniProt O60341); assay: Induction of LSD1 degradation in human HCT-116 cells assessed as reduction in LSD1 abundance by measuring remaining activity at 2.5 uM measured after 24 hrs by Western blot analysis (reference value: 100%); summary of the method: as §2
[4] = biological target: Lysine-specific histone demethylase 1A (Homo sapiens) (UniProt O60341); assay: Induction of LSD1 degradation in human HCT-116 cells assessed as reduction in LSD1 abundance by measuring remaining activity at 0.25 uM measured after 24 hrs by Western blot analysis (reference value: 100%); summary of the method: as §2
[5] = biological target: E3 ubiquitin-protein ligase Mdm2/Histone deacetylase 2 (Homo sapiens) (UniProt Q00987+Q92769); assay: PROTAC activity at MDM2/HDAC2 in human HCT-116 cells assessed as decrease in HDAC2 abundance by measuring remaining activity at 0.025 uM measured after 24 hrs by Western blot analysis (reference value: 100%); summary of the method: as §2
Chain of E3 ubiquitin-protein ligase Mdm2/Histone deacetylase 2 (Homo sapiens) (Q00987 whole entry, looked up): as the sequence (Q00987 whole entry, looked up) above
Chain of E3 ubiquitin-protein ligase Mdm2/Histone deacetylase 2 (Homo sapiens) (Q92769 whole entry, looked up): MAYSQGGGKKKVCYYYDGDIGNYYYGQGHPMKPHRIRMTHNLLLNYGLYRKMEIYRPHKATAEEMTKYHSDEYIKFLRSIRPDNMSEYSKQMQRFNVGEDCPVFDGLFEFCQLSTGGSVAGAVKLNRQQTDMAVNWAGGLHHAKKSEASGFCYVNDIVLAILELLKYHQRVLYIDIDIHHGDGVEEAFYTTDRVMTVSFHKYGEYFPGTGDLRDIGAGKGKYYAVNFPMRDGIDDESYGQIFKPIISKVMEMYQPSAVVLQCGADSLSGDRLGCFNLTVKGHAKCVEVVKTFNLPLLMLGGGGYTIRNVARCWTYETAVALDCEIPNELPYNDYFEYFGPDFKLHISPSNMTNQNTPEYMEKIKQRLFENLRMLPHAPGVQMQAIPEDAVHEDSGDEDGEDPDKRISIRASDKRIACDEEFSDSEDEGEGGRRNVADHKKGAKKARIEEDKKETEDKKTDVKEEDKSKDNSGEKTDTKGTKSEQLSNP

[6] = biological target: T1, E3 ubiquitin-protein ligase Mdm2/Histone deacetylase 3 (Homo sapiens); assay: PROTAC activity at MDM2/HDAC3 in human HCT-116 cells assessed as reduction in HDAC3 abundance by measuring remaining activity at 5 uM measured after 24 hrs by Western blot analysis; summary of the method: as §1
[7] = biological target: T2, E3 ubiquitin-protein ligase Mdm2/Histone deacetylase 1 (Homo sapiens); assay: PROTAC activity at MDM2/HDAC1 in human HCT-116 cells assessed as induction of HDAC1 degradation by Western blot analysis; details: dose 0.01-10 µM
[8] = biological target: T2, E3 ubiquitin-protein ligase Mdm2/Histone deacetylase 1 (Homo sapiens); assay: PROTAC activity at MDM2/HDAC1 in human HCT-116 cells assessed as decrease in HDAC1 abundance by measuring remaining activity at 5 uM measured after 24 hrs by Western blot analysis (reference value: 100%); summary of the method: as §2
[9] = biological target: T3, Paired amphipathic helix protein Sin3a (Homo sapiens) (UniProt Q96ST3); assay: Induction of SIN3A degradation in human HCT-116 cells assessed as reduction in SIN3A abundance by measuring remaining activity at 0.05 uM measured after 24 hrs by Western blot analysis (reference value: 100%); summary of the method: as §2
T3 sequence (whole entry): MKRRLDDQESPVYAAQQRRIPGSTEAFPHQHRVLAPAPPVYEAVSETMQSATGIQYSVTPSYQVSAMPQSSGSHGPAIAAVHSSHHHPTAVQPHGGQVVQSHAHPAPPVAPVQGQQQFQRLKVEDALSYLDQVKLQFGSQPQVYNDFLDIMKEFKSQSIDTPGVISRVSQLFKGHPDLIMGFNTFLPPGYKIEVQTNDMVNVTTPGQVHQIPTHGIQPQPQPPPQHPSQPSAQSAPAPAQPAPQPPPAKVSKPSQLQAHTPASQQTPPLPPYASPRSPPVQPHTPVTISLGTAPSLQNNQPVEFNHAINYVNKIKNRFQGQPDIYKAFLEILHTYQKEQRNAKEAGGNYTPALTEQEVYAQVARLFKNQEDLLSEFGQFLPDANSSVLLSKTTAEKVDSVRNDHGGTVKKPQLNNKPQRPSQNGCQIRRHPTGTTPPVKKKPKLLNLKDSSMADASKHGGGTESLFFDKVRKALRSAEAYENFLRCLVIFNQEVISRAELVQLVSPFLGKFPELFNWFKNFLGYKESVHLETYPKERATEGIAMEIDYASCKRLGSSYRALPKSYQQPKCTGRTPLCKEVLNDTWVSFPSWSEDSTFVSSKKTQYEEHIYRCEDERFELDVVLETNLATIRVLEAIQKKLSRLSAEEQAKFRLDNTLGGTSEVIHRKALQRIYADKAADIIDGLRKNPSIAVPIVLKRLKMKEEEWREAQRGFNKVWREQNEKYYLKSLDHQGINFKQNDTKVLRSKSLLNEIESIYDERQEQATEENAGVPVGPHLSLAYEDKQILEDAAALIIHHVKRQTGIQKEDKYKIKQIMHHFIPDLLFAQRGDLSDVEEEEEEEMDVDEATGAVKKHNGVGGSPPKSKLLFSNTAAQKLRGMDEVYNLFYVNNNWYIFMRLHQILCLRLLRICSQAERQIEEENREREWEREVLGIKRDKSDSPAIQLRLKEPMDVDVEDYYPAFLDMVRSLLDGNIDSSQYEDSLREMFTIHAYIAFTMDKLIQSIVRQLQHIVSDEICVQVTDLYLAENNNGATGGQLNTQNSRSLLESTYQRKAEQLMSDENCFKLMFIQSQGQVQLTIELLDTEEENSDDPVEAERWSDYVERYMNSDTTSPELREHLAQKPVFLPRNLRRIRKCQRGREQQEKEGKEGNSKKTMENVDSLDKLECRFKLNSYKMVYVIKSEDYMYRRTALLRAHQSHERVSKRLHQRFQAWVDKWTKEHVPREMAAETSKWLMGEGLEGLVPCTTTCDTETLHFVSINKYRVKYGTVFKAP

[10] = biological target: Lysine-specific histone demethylase 1A (Homo sapiens) (UniProt O60341); assay: Induction of LSD1 degradation in human HCT-116 cells assessed as reduction in LSD1 abundance by measuring remaining activity at 0.1 uM measured after 24 hrs by Western blot analysis (reference value: 100%); summary of the method: as §2
[11] = biological target: T2, E3 ubiquitin-protein ligase Mdm2/Histone deacetylase 1 (Homo sapiens); assay: PROTAC activity at MDM2/HDAC1 in human HCT-116 cells assessed as decrease in HDAC1 abundance by measuring remaining activity at 0.025 uM measured after 24 hrs by Western blot analysis (reference value: 100%); summary of the method: as §2
[12] = biological target: T1, E3 ubiquitin-protein ligase Mdm2/Histone deacetylase 3 (Homo sapiens); assay: PROTAC activity at MDM2/HDAC3 in human HCT-116 cells assessed as reduction in HDAC3 abundance by measuring remaining activity at 0.25 uM measured after 24 hrs by Western blot analysis; summary of the method: as §1

Activity [1]: 91%
Activity [2]: 36%
Activity [3]: 73%
Activity [4]: 95%
Activity [5]: 96%
Activity [6]: 105%
Activity [7]: Dose-Dependent Effect
Activity [8]: 41%
Activity [9]: 103%
Activity [10]: 104%
Activity [11]: 94%
Activity [12]: 102%
Structure (SMILES): COc1cc(C(=O)NCCOCCOCCOCCOCCC(=O)Nc2ccc(C(=O)Nc3ccccc3N)cc2)ccc1NC(=O)[C@@H]1N[C@@H](CC(C)(C)C)[C@](C#N)(c2ccc(Cl)cc2F)[C@H]1c1cccc(Cl)c1F
